Bioassay records deposited in PubChem by Johns Hopkins Ion Channel Center.
Only some compounds are listed: those with a hit (about 3.7% of all), similar ones and a draw of the others.
KCNK3 inh: human KCNK3 channel inhibition, primary screen; O14649; CHO-KCNK3 thallium flux, FluxOR fluorescence; hits give low values; B-score at 10 µM; 0.84% of 340,000 active;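 active means B-score under library mean minus 4 SD, starting fluorescence ratio at most library mean plus 5 SD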;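 further: more negative B-score means stronger inhibition of thallium flux through KCNK3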
Kir21 block: blocks the mouse Kir2.1 inward-rectifier potassium channel. HEK293-Kir2.1, FluxOR thallium flux fluorescence; hits give low values. B-score at 10 µM. 0.85% of 310,000 active. AID 1672;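 active means fluorescence ratio B-score at or below minus 3 SD of library scores, with starting-brightness B-score within 2 SD, cut at about -4.2 in these data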;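 further: channel flux triggered by added potassium and thallium sulfate stimulus; B-score of peak minus minimum fluorescence over baseline after thallium stimulus; more negative B-score means stronger Kir2.1 block with less thallium influx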
Target sequence (P35561 whole entry, looked up): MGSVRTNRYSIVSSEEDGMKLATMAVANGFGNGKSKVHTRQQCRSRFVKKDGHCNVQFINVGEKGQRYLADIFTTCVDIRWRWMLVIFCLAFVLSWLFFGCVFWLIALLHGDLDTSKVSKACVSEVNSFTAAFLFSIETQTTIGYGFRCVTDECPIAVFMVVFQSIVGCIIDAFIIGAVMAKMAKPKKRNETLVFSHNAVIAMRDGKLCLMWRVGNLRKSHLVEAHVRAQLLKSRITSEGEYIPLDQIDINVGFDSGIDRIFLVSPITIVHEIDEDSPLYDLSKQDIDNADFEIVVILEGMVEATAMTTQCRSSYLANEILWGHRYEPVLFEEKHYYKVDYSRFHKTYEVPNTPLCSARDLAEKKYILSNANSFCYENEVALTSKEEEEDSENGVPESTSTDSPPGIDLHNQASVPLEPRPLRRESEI
KCNK9 block: human KCNK9 channel inhibition | Q9NPC2 | HEK293 KCNK9, FluxOR thallium flux fluorescence; hits give low values | B-score at 10 µM | 1.2% of 310,000 active;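 active means ratio B-score over 3 SD below the library mean, with starting fluorescence within 5 SD of its mean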;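 further: negative B-score means less thallium flux so channel inhibition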
KCNQ1 inh: human KCNQ1 channel inhibition. B-score at 10 µM. P51787. AID 2642. CHO-K1 KCNQ1, FluxOR thallium flux fluorescence; hits give high values. 1.3% of 310,000 active;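 active means compounds whose thallium flux B-score, printed positive for inhibition, exceeds three library SD while starting fluorescence stays within three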;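 further: channel opened by potassium depolarization with thallium stimulus after 20 min compound exposure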
hERG rescue: compounds protecting human hERG from proarrhythmic drug block; CHO-hERG, FluxOR thallium flux, dofetilide IC70 present; activation (rescue from dofetilide block), less the hit threshold, % at 10 µM; 0.51% of 310,000 active; AID 1511;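 active means activation above the mean of controls blocked by dofetilide plus 5 SD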;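 further: thallium influx through hERG after potassium depolarization seen as dye fluorescence rise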
KCNQ1 act: potentiators or activators of human KCNQ1 potassium channel | P51787 | CHO-K1 KCNQ1, thallium flux FluxOR fluorescence; hits give high values | B-score at 10 µM | 0.35% of 310,000 active;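 active means fluorescence ratio B-score, a plate-corrected score, at least three library SD, with initial intensity B-score within 5 SD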
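Test system: CHO-K1 cells stably expressing KCNQ1 / Medium: assay buffer / Also added: depolarizing K+/Tl+ stimulus, K2SO4 and Tl2SO4 each 12.5 mM in 5x stock / Incubation: 90 min dye loading and 20 min compound exposure, both at room temperature / Signal: thallium influx via FluxOR fluorescence, kinetic imaging / Evaluation: B score of baseline-normalized fluorescence ratio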
KCNK9 block conf: human KCNK9 inhibitor confirmation; inhibition, % at 10 µM; HEK293 KCNK9 cells, FluxOR thallium flux fluorescence; shares compounds with KCNK9 block; 43% of 4,900 active; AID 492992;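 active means thallium signal inhibited by more than 5 SD of the compound-free buffer control wells, on both duplicate plates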
Kir2-1 spec: mouse Kir2.1 off-target activity of KCNK9 modulators; AID 492993; shares compounds with KCNK9 block; Kir2.1 cells, FluxOR thallium flux fluorescence; inhibition, % at 10 µM; 4% of 4,900 active;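 active means thallium signal drop more than 5 SD beyond the mean of the no-compound control wells, seen in both duplicate plates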;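 further: signal is fluorescence rise after thallium addition divided by baseline fluorescence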
KCNK9 uninduced: non-induced cell nonspecific activity of KCNK9 modulators. shares compounds with KCNK9 block. non-induced KCNK9-HEK293, FluxOR thallium flux. inhibition, % at 10 µM. 40% of 4,900 active. AID 492997;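 active means thallium signal drop beyond 5 SD of the untreated control mean, on both duplicate plates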
KCNK3 inh conf: confirmation of human KCNK3 two-pore domain potassium channel inhibitors; shares compounds with KCNK3 inh; CHO-KCNK3 thallium flux, FluxOR fluorescence; 0% buffer, 100% carvedilol maximal block; ratio percent of control, % at 10 µM; 99% of 2,400 active; AID 651638;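 active means ratio percent of control, averaged over triplicates, above buffer control mean plus 5 SD, cut at about 64% in these data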;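 further: ratio is the fluorescence rise from min to max over baseline after thallium stimulus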
KCNK3 uninduced: activity in cells without induced KCNK3 expression | non-induced KCNK3 parental cells, FluxOR thallium flux; hits give low values | shares compounds with KCNK3 inh | AID 651747 | 40% of 2,400 active | thallium flux ratio (lower = more inhibition) at 10 µM;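 active means thallium flux ratio, averaged over three wells, more than 5 SD below the buffer control mean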;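 further: host cells are CHO cells without KCNK3 induction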
Hits are given with their value; . = inactive; / = no result given.

SMILES	KCNK3 inh	Kir21 block	KCNK9 block	KCNQ1 inh	hERG rescue	KCNQ1 act	KCNK9 block conf	Kir2-1 spec	KCNK9 uninduced	KCNK3 inh conf	KCNK3 uninduced
CC(Sc1nc2ccccc2c(=O)n1C)C(=O)Nc1ccc2c(c1)OCCO2 (stereo not given)	.	/	/	/	/	/	/	/	/	/	/
O=S(=O)(c1ccccc1)N1CCN=C1SCc1ccccc1Cl	-11	.	-9.7	.	.	.	34%	.	44%	114	.
COCC(C)n1c(SCc2ccc(OC)c(F)c2)nc2ccccc2c1=O (stereo not given)	-11	.	-18	.	.	.	76%	.	50%	116	.
O=C1CCC(c2ccccc2)N1c1ccccc1 (stereo not given)	.	/	/	/	/	/	/	/	/	/	/
COc1ccc(C(=O)c2coc3c2C(=O)C(=O)c2ccccc2-3)cc1	-8.89	.	-21.1	.	.	.	78.0%	.	45.5%	108.0	0.149
OC(CNc1nc(C(F)(F)F)nc2ccccc12)c1ccccc1 (stereo not given)	-13	.	-12	.	.	.	61%	.	.	118	.
Cc1ccccc1CN1CCN(Cc2ccccc2C(F)(F)F)CC1	.	.	.	.	.	.	.	.	.	/	/
Cc1ccc(-c2cccc(C(=O)NCc3ccccc3)n2)c2ccccc12	.	.	.	.	.	.	.	.	.	/	/
COc1ccc(NC2CCCN(C(=O)c3cn(C)c4ccccc34)C2)cc1 (stereo not given)	.	.	.	.	.	.	.	.	.	/	/
COc1ccc(OC)c(NC(=O)COC(=O)CN2C(=O)NC3(CCCC3)C2=O)c1	.	/	/	/	/	/	/	/	/	/	/
Cc1ccc(C)c(N2CCN(C(=O)c3ccc(CS(=O)Cc4cccc(Cl)c4)o3)CC2)c1 (stereo not given)	.	.	.	.	.	.	.	.	.	/	/
CC(C)Cc1ccc(/C=C/C(=O)N2CCCCC2)cc1	-13	.	-9.8	.	.	.	74%	.	39%	114	.
Clc1cccc(-c2nnc(SC/C=C/c3ccccc3)n2Cc2ccco2)c1	-12	.	-15	.	.	.	44%	74%	38%	110	0.15
Clc1nc(-c2ccccc2)cc(-c2ccc(Br)cc2)n1	-9.8	.	-12.4	6	.	.	55.0%	.	51.0%	103.3	.
O/C(=C\c1ccc2ccccc2n1)c1ccc(O)cc1O	.	.	.	.	.	.	/	/	/	/	/
COCC(C)n1c(SCc2ccc(C(=O)OC)cc2)nc2ccccc2c1=O (stereo not given)	-12	.	-16	.	.	.	62%	.	38%	125	0.14
CC(/C=N\N1CCN(Cc2ccc(C)cc2)CC1)=C\c1ccccc1	.	.	.	.	.	.	.	.	.	/	/
O=C(Nc1cccc(OC(F)(F)F)c1)c1ccc(Br)o1	-9.56	.	-10.2	.	.	.	44.0%	.	.	116.0	.
O=C(Nc1ccc2c(c1)OCCO2)c1cc2sccc2n1Cc1ccc(F)cc1	-11	.	-12	.	.	.	46%	.	30%	120	0.12
COC(=O)c1ccccc1SC(CC(=O)c1ccccc1)c1ccc(F)cc1 (stereo not given)	.	.	-13	.	.	.	49%	.	56%	114	.
Cc1c(C(=O)N2CC(C)OC(C)C2)[nH]c2ccc(Br)cc12 (stereo not given)	.	.	.	.	.	.	/	/	/	/	/
Cc1cccc(Nc2nc(C)nc3c2oc2ccccc23)c1	-9.01	.	-8.83	.	.	.	29.5%	.	25.5%	116.3	.
Cc1ccn(C(C)CC(=O)Nc2ccc(-c3ccno3)cc2)n1 (stereo not given)	.	.	.	.	.	.	/	/	/	/	/
Cc1ccc(CN(C)c2nc(-c3cccnc3)nc3ccccc23)o1	.	.	.	.	.	.	/	/	/	/	/
CCOC(CCn1c(SCc2ccc([N+](=O)[O-])cc2)nc2ccccc2c1=O)OCC	.	.	-15	.	.	.	74%	.	38%	117	.
SMILES	KCNK3 inh	Kir21 block	KCNK9 block	KCNQ1 inh	hERG rescue	KCNQ1 act	KCNK9 block conf	Kir2-1 spec	KCNK9 uninduced	KCNK3 inh conf	KCNK3 uninduced
CCOC(=O)c1c(-c2ccc(Cl)cc2)csc1NC(=O)CNCc1ccco1	.	.	.	.	.	.	/	/	/	/	/
CCn1c(SC)nnc1C1CCCN(CC(=O)Nc2ccccc2N2CCOCC2)C1 (stereo not given)	.	.	.	.	.	.	/	/	/	/	/
COc1ccc(NC(=O)C2C3C=CC(C3)C2C(=O)O)cc1 (stereo not given)	.	.	.	.	.	.	/	/	/	/	/
Fc1ccc(C(c2nnnn2C2CCCC2)N2CCc3ccccc32)cc1 (stereo not given)	-9.31	.	-9.51	.	.	.	37.5%	.	46.5%	107.3	.
CCN(C(=S)NCc1ccccc1)c1cccc2ccccc12	-13	.	-18	.	.	.	64%	.	46%	101	.
COc1ccc(/C=N/Nc2cc(C)nc3ccc(OC)cc23)c(OC)c1	-14	.	-16	14	.	.	.	.	38%	151	0.11
Cc1ccc2c(CN3CCN(Cc4ccccc4)CC3)cc(=O)oc2c1C	.	.	.	.	.	.	.	.	.	/	/
CSc1nsc(SC)c1C(=O)Nc1ccc(C(C)(C)C)cc1	-13	.	-14	.	.	.	53%	.	28%	112	.
OCCN1CCN(CC#CCn2c3ccccc3c3ccccc32)CC1	.	.	.	.	.	.	/	/	/	/	/
COc1ccc(-c2c(=O)n(OCc3ccccc3[N+](=O)[O-])c3ccccc3[n+]2[O-])c(OC)c1	.	.	.	.	.	.	/	/	/	/	/
COc1ccccc1-n1c(SCC(=O)NC2CCS(=O)(=O)C2)nc2cc([N+](=O)[O-])ccc21 (stereo not given)	.	.	.	.	.	.	/	/	/	/	/
CC1=NN(C(=O)COc2cc(C)ccc2C(C)C)C(O)(c2ccccc2)C1 (stereo not given)	-9.8	.	-15	.	.	.	58%	.	38%	120	0.16
O=C(NCc1ccccc1)C1=C[C@H](c2ccc(Br)cc2)C[C@H](OCCCCO)O1	.	.	.	.	.	.	.	.	.	/	/
O=C(OCC(=O)N1CCCCCC1)c1ccc(Cl)c(S(=O)(=O)N2CCCC2)c1	.	.	.	.	.	.	.	.	.	/	/
COc1cccc(CNc2ccc(N3CCC(C)CC3)cc2)c1OC	.	.	.	.	.	.	.	.	.	/	/
COc1ccc(/C=N/NC(=O)CCc2c(C)n[nH]c2C)cc1O	.	.	.	.	.	.	/	/	/	/	/
O=[N+]([O-])c1cccc(COc2ccccc2CN2CCOCC2)c1	.	/	/	/	/	/	/	/	/	/	/
